# In ChEMBL document CHEMBL4043093, “2-Oxo-3, 4-dihydropyrimido[4, 5-d]pyrimidinyl derivatives as new irreversible pan fibroblast growth factor receptor (FGFR) inhibitors” (Eur J Med Chem, 2017):
# What was measured:
# [1] = biological target: Serine/threonine-protein kinase N1 (Homo sapiens) (UniProt Q16512); assay: Inhibition of wild-type human partial length PKN1 (E598 to C948 residues) expressed in Escherichia coli BL21 assessed as residual activity at 1000 nM after 30 mins by Kinomescan method relative to control
# [2] = biological target: Microtubule-associated serine/threonine-protein kinase 1 (Homo sapiens) (UniProt Q9Y2H9); assay: Inhibition of wild-type human partial length MAST1 (S346 to V730 residues) expressed in HEK293 cells assessed as residual activity at 1000 nM after 30 mins by Kinomescan method relative to control; type: cell-based
# [3] = biological target: Myosin light chain kinase (Homo sapiens) (UniProt Q32MK0); assay: Inhibition of wild-type human partial length MLCK (D488 to K800 residues) expressed in Escherichia coli BL21 assessed as residual activity at 1000 nM after 30 mins by Kinomescan method relative to control
# [4] = biological target: cGMP-dependent protein kinase 2 (Homo sapiens) (UniProt Q13237); assay: Inhibition of wild-type human partial length PRKG2 (S422 to F762 residues) expressed in HEK293 cells assessed as residual activity at 1000 nM after 30 mins by Kinomescan method relative to control; type: cell-based
# cGMP-dependent protein kinase 2 (Homo sapiens), sequence (Q13237 whole entry, the tested form may be a part, canonical isoform): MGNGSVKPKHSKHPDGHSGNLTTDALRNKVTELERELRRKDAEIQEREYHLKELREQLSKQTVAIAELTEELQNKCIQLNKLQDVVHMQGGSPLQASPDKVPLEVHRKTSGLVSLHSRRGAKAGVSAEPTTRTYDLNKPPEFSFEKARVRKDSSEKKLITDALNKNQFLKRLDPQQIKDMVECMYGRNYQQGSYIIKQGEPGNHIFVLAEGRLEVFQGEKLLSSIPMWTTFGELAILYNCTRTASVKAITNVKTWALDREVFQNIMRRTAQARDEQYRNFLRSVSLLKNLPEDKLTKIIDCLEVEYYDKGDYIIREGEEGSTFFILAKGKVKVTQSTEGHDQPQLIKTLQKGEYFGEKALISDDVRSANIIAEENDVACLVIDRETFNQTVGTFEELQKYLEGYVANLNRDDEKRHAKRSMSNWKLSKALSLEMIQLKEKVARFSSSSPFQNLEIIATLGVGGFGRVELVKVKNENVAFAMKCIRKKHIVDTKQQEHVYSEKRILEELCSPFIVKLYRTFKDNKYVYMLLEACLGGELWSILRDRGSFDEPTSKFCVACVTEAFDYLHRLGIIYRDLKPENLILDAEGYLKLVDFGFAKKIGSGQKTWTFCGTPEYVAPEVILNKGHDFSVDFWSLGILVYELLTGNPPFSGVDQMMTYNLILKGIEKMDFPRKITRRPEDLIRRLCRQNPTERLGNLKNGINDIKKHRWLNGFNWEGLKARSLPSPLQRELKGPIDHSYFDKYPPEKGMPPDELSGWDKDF
# [5] = system: Phosphatidylinositol 4,5-bisphosphate 3-kinase catalytic subunit alpha isoform (Homo sapiens), P42336 [I800L]; assay: Inhibition of human partial length PIK3CA I800L mutant (R108 to N1068 residues) expressed in HEK293 cells assessed as residual activity at 1000 nM after 30 mins by Kinomescan method relative to control; type: cell-based
# How it was run: (§1)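 Single-point screen at a fixed 1 µM, run within a 456-kinase DiscoveRx KINOMEscan panel. Each kinase's read-out is Percent Control, i.e. signal relative to a control without compound. Hits were scored by a Percent Control < 35 cut-off, and an S(35) selectivity score was calculated across the non-mutant kinases.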
# [6] = system: Mast/stem cell growth factor receptor Kit (Homo sapiens), P10721 [V559D,T670I]; assay: Inhibition of human partial length KIT V559D/T670I double mutant (Y545 to D952 residues) expressed in Escherichia coli BL21 assessed as residual activity at 1000 nM after 30 mins by Kinomescan method relative to control
# Mast/stem cell growth factor receptor Kit (Homo sapiens), P10721 [V559D,T670I], sequence (P10721 whole entry V559D/T670I, the tested form may be a part): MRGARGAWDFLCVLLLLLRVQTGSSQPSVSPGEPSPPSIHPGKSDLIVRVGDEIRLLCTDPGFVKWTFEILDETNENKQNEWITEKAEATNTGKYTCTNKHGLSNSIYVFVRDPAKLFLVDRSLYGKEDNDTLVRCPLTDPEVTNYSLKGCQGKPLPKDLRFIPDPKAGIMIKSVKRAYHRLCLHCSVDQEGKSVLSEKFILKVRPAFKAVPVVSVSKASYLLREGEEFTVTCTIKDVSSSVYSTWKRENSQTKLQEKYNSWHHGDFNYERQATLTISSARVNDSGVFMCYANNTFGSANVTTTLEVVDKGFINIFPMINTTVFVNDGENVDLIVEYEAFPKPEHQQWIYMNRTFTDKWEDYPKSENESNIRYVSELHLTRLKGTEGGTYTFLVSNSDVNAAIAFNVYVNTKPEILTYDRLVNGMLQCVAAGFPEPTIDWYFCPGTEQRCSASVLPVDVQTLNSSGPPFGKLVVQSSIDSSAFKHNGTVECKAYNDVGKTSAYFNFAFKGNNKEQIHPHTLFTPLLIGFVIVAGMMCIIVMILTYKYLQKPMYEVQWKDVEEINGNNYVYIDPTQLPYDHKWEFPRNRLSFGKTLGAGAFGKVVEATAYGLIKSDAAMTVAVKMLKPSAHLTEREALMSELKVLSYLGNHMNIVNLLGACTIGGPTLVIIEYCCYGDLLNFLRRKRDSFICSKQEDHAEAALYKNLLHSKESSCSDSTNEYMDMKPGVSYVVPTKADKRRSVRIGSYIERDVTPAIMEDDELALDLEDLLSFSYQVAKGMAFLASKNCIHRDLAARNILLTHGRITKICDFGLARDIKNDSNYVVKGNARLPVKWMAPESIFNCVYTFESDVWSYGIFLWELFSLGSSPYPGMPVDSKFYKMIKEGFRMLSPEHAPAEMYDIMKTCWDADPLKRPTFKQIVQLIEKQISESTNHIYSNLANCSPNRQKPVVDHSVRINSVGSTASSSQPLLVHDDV
# How it was run: (§2)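 KINOMEscan binding panel of 456 kinases, with the test compound at a single concentration of 1 µM. Read-out is Percent Control.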
# [7] = biological target: Serine/threonine-protein kinase SIK1 (Homo sapiens) (UniProt P57059); assay: Inhibition of wild-type human partial length SIK (M1 to Y304 residues) expressed in Escherichia coli BL21 assessed as residual activity at 1000 nM after 30 mins by Kinomescan method relative to control
# [8] = biological target: Casein kinase I isoform delta (Homo sapiens) (UniProt P48730); assay: Inhibition of wild-type human full length CSNK1D (M1 to K409 residues) expressed in Escherichia coli BL21 assessed as residual activity at 1000 nM after 30 mins by Kinomescan method relative to control; how it was run: as §1
# [9] = biological target: Cytoplasmic tyrosine-protein kinase BMX (Homo sapiens) (UniProt P51813); assay: Inhibition of wild-type human full length BMX (M1 to H675 residues) expressed in Escherichia coli BL21 assessed as residual activity at 1000 nM after 30 mins by Kinomescan method relative to control; how it was run: as §1
# [10] = biological target: Serine/threonine-protein kinase PLK2 (Homo sapiens) (UniProt Q9NYY3); assay: Inhibition of wild-type human partial length PLK2 (H58 to F354 residues) expressed in HEK293 cells assessed as residual activity at 1000 nM after 30 mins by Kinomescan method relative to control; type: cell-based
# [11] = biological target: Ephrin type-A receptor 6 (Homo sapiens) (UniProt Q9UF33); assay: Inhibition of wild-type human partial length EPHA6 (Y700 to E1046 residues) expressed in Escherichia coli BL21 assessed as residual activity at 1000 nM after 30 mins by Kinomescan method relative to control
# [12] = biological target: MAP kinase-interacting serine/threonine-protein kinase 2 (Homo sapiens) (UniProt Q9HBH9); assay: Inhibition of wild-type human partial length MKNK2 (G63 to S388 residues) expressed in HEK293 cells assessed as residual activity at 1000 nM after 30 mins by Kinomescan method relative to control; type: cell-based
# [13] = biological target: Receptor-interacting serine/threonine-protein kinase 1 (Homo sapiens) (UniProt Q13546); assay: Inhibition of wild-type human partial length RIPK1 (M1 to K305 residues) expressed in Escherichia coli BL21 assessed as residual activity at 1000 nM after 30 mins by Kinomescan method relative to control
# [14] = biological target: SNF-related serine/threonine-protein kinase (Homo sapiens) (UniProt Q9NRH2); assay: Inhibition of wild-type human partial length SNRK (M1 to E339 residues) expressed in HEK293 cells assessed as residual activity at 1000 nM after 30 mins by Kinomescan method relative to control; type: cell-based
# SNF-related serine/threonine-protein kinase (Homo sapiens), sequence (Q9NRH2 whole entry, the tested form may be a part): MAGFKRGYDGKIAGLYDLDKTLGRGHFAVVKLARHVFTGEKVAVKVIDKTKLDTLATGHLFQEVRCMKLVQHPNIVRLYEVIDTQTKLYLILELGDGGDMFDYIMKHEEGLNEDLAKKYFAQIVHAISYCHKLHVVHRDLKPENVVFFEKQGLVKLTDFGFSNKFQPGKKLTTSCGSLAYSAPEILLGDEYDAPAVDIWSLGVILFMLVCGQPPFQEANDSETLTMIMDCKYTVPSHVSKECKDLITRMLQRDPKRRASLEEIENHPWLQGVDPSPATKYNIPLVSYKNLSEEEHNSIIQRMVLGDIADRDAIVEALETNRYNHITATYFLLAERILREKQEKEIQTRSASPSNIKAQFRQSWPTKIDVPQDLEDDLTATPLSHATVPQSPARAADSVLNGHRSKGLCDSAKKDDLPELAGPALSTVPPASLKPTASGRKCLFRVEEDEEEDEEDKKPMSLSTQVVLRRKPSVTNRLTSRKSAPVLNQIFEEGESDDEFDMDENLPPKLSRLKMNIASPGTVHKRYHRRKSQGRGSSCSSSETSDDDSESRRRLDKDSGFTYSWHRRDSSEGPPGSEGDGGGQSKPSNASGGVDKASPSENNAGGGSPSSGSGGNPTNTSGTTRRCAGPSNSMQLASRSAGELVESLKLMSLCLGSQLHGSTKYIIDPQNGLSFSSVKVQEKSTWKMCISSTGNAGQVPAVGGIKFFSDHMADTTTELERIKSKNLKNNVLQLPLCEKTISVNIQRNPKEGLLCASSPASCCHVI
# [15] = biological target: Peripheral plasma membrane protein CASK (Homo sapiens) (UniProt O14936); assay: Inhibition of wild-type human partial length CASK (M1 to H315 residues) expressed in HEK293 cells assessed as residual activity at 1000 nM after 30 mins by Kinomescan method relative to control; type: cell-based
# Peripheral plasma membrane protein CASK (Homo sapiens), sequence (O14936 whole entry, the tested form may be a part): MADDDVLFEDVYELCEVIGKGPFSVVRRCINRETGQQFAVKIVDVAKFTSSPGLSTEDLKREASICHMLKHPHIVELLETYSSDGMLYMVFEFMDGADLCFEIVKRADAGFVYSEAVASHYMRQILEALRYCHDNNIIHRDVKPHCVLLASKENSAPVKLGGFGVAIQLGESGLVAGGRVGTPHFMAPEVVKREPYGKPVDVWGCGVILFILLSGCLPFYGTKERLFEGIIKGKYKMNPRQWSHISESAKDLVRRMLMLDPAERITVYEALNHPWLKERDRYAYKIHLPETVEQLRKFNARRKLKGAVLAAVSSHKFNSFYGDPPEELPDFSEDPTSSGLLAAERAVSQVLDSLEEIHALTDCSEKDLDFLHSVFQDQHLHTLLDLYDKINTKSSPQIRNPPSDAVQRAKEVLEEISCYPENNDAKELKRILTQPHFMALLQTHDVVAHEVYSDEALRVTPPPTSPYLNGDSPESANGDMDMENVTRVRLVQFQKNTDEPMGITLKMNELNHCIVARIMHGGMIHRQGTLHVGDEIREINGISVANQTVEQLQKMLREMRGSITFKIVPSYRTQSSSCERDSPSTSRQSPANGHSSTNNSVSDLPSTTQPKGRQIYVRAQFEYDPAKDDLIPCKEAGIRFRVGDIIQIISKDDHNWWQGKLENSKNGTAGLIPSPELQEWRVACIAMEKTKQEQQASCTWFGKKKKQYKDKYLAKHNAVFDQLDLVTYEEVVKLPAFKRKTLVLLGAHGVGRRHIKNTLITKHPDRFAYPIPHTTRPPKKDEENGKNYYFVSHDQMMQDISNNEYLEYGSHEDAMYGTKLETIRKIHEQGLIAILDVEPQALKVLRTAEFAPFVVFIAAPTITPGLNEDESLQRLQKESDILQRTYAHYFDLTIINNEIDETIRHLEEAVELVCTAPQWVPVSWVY
# [16] = system: Receptor-type tyrosine-protein kinase FLT3 (Homo sapiens), P36888 [K663Q]; assay: Inhibition of human partial length FLT3 K663Q mutant (V592 to Y969 residues) expressed in Escherichia coli BL21 assessed as residual activity at 1000 nM after 30 mins by Kinomescan method relative to control; how it was run: as §2
# [17] = biological target: Tyrosine-protein kinase Lyn (Homo sapiens) (UniProt P07948); assay: Inhibition of wild-type human partial length LYN (C219 to Q511 residues) expressed in Escherichia coli BL21 assessed as residual activity at 1000 nM after 30 mins by Kinomescan method relative to control
# Tyrosine-protein kinase Lyn (Homo sapiens), sequence (P07948 2-512 limits assumed): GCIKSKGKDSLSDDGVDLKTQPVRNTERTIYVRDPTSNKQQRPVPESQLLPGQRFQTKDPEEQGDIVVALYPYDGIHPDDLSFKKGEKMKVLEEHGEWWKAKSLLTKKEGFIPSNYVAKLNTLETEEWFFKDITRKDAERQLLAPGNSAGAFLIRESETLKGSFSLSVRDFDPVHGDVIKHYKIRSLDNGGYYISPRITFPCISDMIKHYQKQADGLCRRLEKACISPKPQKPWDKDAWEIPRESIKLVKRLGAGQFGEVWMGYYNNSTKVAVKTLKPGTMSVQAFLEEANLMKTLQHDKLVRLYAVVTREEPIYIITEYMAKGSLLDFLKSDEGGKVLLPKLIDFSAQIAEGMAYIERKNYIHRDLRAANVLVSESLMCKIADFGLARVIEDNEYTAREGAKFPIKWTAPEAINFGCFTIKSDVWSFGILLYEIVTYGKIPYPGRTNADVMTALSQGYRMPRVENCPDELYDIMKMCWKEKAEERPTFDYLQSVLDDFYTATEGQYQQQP
# [18] = biological target: Eukaryotic translation initiation factor 2-alpha kinase 1 (Homo sapiens) (UniProt Q9BQI3); assay: Inhibition of wild-type human partial length EIF2AK1 (Q147 to E603 residues) expressed in HEK293 cells assessed as residual activity at 1000 nM after 30 mins by Kinomescan method relative to control; type: cell-based
# Eukaryotic translation initiation factor 2-alpha kinase 1 (Homo sapiens), sequence (Q9BQI3 whole entry, the tested form may be a part, canonical isoform): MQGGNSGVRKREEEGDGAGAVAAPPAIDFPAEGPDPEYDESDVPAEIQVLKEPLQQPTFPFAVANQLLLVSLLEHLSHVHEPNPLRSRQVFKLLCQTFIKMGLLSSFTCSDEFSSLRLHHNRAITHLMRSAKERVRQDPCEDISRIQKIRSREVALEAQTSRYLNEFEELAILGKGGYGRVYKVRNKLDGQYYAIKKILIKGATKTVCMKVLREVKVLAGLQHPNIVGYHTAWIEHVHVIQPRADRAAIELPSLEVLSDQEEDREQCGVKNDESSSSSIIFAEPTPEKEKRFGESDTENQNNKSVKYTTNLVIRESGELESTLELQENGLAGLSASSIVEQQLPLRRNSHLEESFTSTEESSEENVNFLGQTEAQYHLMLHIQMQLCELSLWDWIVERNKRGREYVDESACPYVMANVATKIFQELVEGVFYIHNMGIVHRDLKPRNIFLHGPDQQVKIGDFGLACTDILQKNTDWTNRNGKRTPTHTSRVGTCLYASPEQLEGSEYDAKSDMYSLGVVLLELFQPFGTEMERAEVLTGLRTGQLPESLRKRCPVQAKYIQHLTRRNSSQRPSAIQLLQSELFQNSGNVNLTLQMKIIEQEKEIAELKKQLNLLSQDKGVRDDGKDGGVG
# [19] = biological target: Casein kinase I isoform alpha (Homo sapiens) (UniProt P48729); assay: Inhibition of wild-type human partial length CSNK1A1 (M1 to L450 residues) expressed in HEK293 cells assessed as residual activity at 1000 nM after 30 mins by Kinomescan method relative to control; type: cell-based
# Casein kinase I isoform alpha (Homo sapiens), sequence (P48729 2-337 limits assumed): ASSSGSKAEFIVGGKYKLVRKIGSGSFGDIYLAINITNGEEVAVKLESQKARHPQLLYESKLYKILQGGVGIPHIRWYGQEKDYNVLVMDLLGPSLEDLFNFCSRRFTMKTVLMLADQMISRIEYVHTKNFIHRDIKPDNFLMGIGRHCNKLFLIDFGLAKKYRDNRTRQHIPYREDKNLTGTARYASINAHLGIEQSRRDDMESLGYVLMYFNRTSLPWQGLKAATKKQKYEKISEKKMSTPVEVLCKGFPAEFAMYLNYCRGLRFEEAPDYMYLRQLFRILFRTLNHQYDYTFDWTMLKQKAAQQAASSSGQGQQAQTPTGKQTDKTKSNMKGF
# [20] = biological target: Ephrin type-B receptor 2 (Homo sapiens) (UniProt P29323); assay: Inhibition of wild-type human partial length EPHB2 (I597 to L902 residues) expressed in Escherichia coli BL21 assessed as residual activity at 1000 nM after 30 mins by Kinomescan method relative to control
# [21] = biological target: Mitogen-activated protein kinase 3 (Homo sapiens) (UniProt P27361); assay: Inhibition of wild-type human full length ERK1 (M1 to P379 residues) expressed in Escherichia coli BL21 assessed as residual activity at 1000 nM after 30 mins by Kinomescan method relative to control
# How it was run: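 Single-concentration screen at 1 µM across a 456-kinase KINOMEscan panel. The read-out is Percent Control for each kinase.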
smiles,measurement,setting,value
COc1cc(OC)c(Cl)c(N2Cc3cnc(Nc4ccc(F)cc4)nc3N(C3CCN(C(=O)/C=C/CN(C)C)CC3)C2=O)c1Cl,Activity,[1],92%
same,Activity,[2],90%
same,Activity,[3],99%
same,Activity,[4],100%
same,Activity,[5],83%
same,Activity,[6],82%
same,Activity,[7],19%
same,Activity,[8],96%
same,Activity,[9],99%
same,Activity,[10],100%
same,Activity,[11],100%
same,Activity,[12],86%
same,Activity,[13],100%
same,Activity,[14],100%
same,Activity,[15],96%
same,Activity,[16],100%
same,Activity,[17],7.6%
same,Activity,[18],100%
same,Activity,[19],100%
same,Activity,[20],99%
same,Activity,[21],100%
